From ChEMBL document CHEMBL1139494, “In vitro and in vivo anti-leishmanial activity of triterpenoid saponins isolated from Maesa balansae and some chemical derivatives” (J Med Chem, 2005)
In brackets after ≈: the same amount, converted by molar mass.

What was measured:
[1] = test system: Leishmania infantum; assay: (§1) Inhibitory concentration against intracellular amastigotes of Leishmania infantum; assay type: functional
Procedure, shortened: (§2)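 Mouse peritoneal macrophages elicited by intraperitoneal 2% potato starch and harvested ~24 h later in RPMI-1640. Each well held 3 × 10^4 macrophages plus 3 × 10^5 parasites with compound, final 0.5–32 µg/mL, in triplicate. After 5 days at 37 °C, Giemsa-stained intracellular amastigotes counted microscopically, expressed as percent reduction vs untreated; mean of three replicates.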

[2] = test system: Leishmania infantum; assay: as §1; assay type: functional, organism-based; procedure, shortened: as §2
[3] = test system: MRC5; assay: Cytotoxic concentration against human lung fibroblast MRC-5 cells; assay type: functional
Procedure, shortened: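 Human lung fibroblasts grown in MEM + 5% heat-inactivated FCS, about 5000 cells/well, exposed to compound in triplicate. Viability read after 7 days with Alamar Blue fluorescent dye and expressed as percent reduction versus untreated wells. CC50 estimated from log-concentration plot; value is mean of three replicates.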

[4] = test system: Leishmania infantum; assay: Lowest dose (single subcutaneous administration) causing >90% reduction of liveramastigotes of Leishmania infantum in mouse; assay type: functional
Procedure, shortened: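 Male BALB/c mice given 10^7 L. infantum amastigotes (from spleen of infected donor hamster) intravenously via lateral tail vein on day 0, three per group. Single subcutaneous dose in isotonic saline (filter-sterilized, diluted from 2 mg/mL stock) given day 0. At 7 days post-treatment, Giemsa-stained liver impression smears scored for amastigotes per liver cell.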

[5] = Leishmania infantum, read-out: IC50

IC90 [1]	IC50 [2, 5]	IC50 [2]	Compound	CC50 [3]	Dose [4]	DOSE [4]
0.03 µg/mL (≈ 0.0198 µM)	0.018 µg/mL (≈ 0.0119 µM)		C/C=C(/C)C(=O)O[C@H]1[C@H](OC(=O)CCc2ccccc2)[C@@]23C(CC1(C)C)[C@]1(CCC4[C@@]5(C)CC[C@H](O[C@@H]6OC(C(=O)O)[C@@H](O)C(O[C@@H]7OC(CO)[C@H](O)C(O)[C@@H]7OC7O[C@@H](C)C(O)[C@H](O)C7OC7O[C@@H](C)[C@H](O)C(O)[C@@H]7O)[C@@H]6O[C@@H]6OC(CO)[C@@H](O)C(O)[C@@H]6O)C(C)(C)C5CC[C@@]4(C)[C@]1(C)C[C@H]2O)O[C@@H]3O (stereo partly specified)	0.6 µg/mL (≈ 0.396 µM)		
0.015 µg/mL (≈ 0.00977 µM)	0.009 µg/mL (≈ 0.00586 µM)		C[C@@H]1OC(O[C@H]2C(O)[C@@H](O)C(CO)O[C@H]2OC2[C@H](O)C(C(=O)O)O[C@@H](O[C@H]3CC[C@@]4(C)C(CC[C@]5(C)C4CC[C@]46O[C@H](O)[C@]7(C4CC(C)(C)[C@@H](OC(=O)c4ccccc4)[C@@H]7OC(=O)CCc4ccccc4)[C@H](O)C[C@]65C)C3(C)C)[C@H]2O[C@@H]2OC(CO)[C@@H](O)C(O)[C@@H]2O)C(OC2O[C@@H](C)[C@H](O)C(O)[C@@H]2O)[C@@H](O)C1O (stereo partly specified)	0.3 µg/mL (≈ 0.195 µM)		
0.373 µg/mL (≈ 0.404 µM)	0.285 µg/mL (≈ 0.308 µM)		C[C@@H]1[C@H](O)[C@@H](C)/C=C/C=C/C=C/C=C/C=C/C=C/C=C/[C@H](O[C@@H]2O[C@H](C)[C@@H](O)[C@H](N)[C@@H]2O)C[C@@H]2O[C@](O)(C[C@@H](O)C[C@@H](O)[C@H](O)CC[C@@H](O)C[C@@H](O)CC(=O)O[C@H]1C)C[C@H](O)[C@H]2C(=O)O [AMPHOTERICIN B]	> 32 µg/mL	>10 mg/kg	
> 32 µg/mL	22 µg/mL (≈ 31.4 µM)		C/C=C(/C)C(=O)O[C@H]1[C@H](OC(=O)/C=C\c2ccccc2)[C@@]2(C=O)C(CC1(C)C)C1=CCC3[C@@]4(C)CC[C@H](O)C(C)(C)C4CC[C@@]3(C)[C@]1(C)C[C@H]2O (stereo partly specified)	> 32 µg/mL		
		5.6 µg/mL	STIBOGLUCONATE [listing 2 of 2 here]			
> 32 µg/mL	> 32 µg/mL		CC1(C)CC2C3=CCC4[C@@]5(C)CC[C@H](O)C(C)(C)C5CC[C@@]4(C)[C@]3(C)C[C@@H](O)[C@@]2(C=O)[C@@H](OC(=O)/C=C\c2ccccc2)[C@@H]1OC(=O)c1ccccc1 (stereo partly specified)	> 32 µg/mL		
> 32 µg/mL	> 32 µg/mL		CC(=O)O[C@@H]1C[C@]2(C)C(=CCC3[C@@]4(C)CC[C@H](O)C(C)(C)C4CC[C@]32C)C2CC(C)(C)[C@@H](OC(=O)c3ccccc3)[C@H](OC(=O)/C=C/c3ccccc3)[C@@]21C=O (stereo partly specified)	> 32 µg/mL		

Further lines, the compound ahead of its results:

Compound	IC90 [1]	IC50 [2, 5]	IC50 [2]	CC50 [3]	Dose [4]	DOSE [4]
C/C=C(/C)C(=O)O[C@H]1[C@H](OC(=O)/C=C/c2ccccc2)[C@@]23C(CC1(C)C)[C@]1(CCC4[C@@]5(C)CC[C@H](O[C@@H]6OC(C(=O)O)[C@@H](O)C(O[C@@H]7OC(CO)[C@H](O)C(O)[C@@H]7OC7O[C@@H](C)C(O)[C@H](O)C7OC7O[C@@H](C)[C@H](O)C(O)[C@@H]7O)[C@@H]6O[C@@H]6OC(CO)[C@@H](O)C(O)[C@@H]6O)C(C)(C)C5CC[C@@]4(C)[C@]1(C)C[C@H]2O)O[C@@H]3O (stereo partly specified)	0.021 µg/mL (≈ 0.0139 µM)	0.014 µg/mL (≈ 0.00926 µM)		0.1 µg/mL (≈ 0.0662 µM)	0.4 mg/kg	
CC1(C)CC2C3=CCC4[C@@]5(C)CC[C@H](O)C(C)(C)C5CC[C@@]4(C)[C@]3(C)C[C@@H](O)[C@@]2(C=O)[C@@H](OC(=O)/C=C/c2ccccc2)[C@@H]1OC(=O)c1ccccc1 (stereo partly specified)	> 16 µg/mL	8 µg/mL (≈ 11.1 µM)		32 µg/mL (≈ 44.3 µM)	>40 mg/kg	
C/C=C(/C)C(=O)O[C@H]1[C@H](OC(=O)/C=C\c2ccccc2)[C@@]23C(CC1(C)C)[C@]1(CCC4[C@@]5(C)CC[C@H](O[C@@H]6OC(C(=O)O)[C@@H](O)C(O[C@@H]7OC(CO)[C@H](O)C(O)[C@@H]7OC7O[C@@H](C)C(O)[C@H](O)C7OC7O[C@@H](C)[C@H](O)C(O)[C@@H]7O)[C@@H]6O[C@@H]6OC(CO)[C@@H](O)C(O)[C@@H]6O)C(C)(C)C5CC[C@@]4(C)[C@]1(C)C[C@H]2O)O[C@@H]3O (stereo partly specified)	0.094 µg/mL (≈ 0.0622 µM)	0.023 µg/mL (≈ 0.0152 µM)		0.5 µg/mL (≈ 0.331 µM)	>0.8 mg/kg	
C[C@@H]1OC(O[C@H]2C(O)[C@@H](O)C(CO)O[C@H]2OC2[C@H](O)C(C(=O)O)O[C@@H](O[C@H]3CC[C@@]4(C)C(CC[C@]5(C)C4CC[C@]46O[C@H](O)[C@]7(C4CC(C)(C)[C@@H](O)[C@@H]7O)[C@H](O)C[C@]65C)C3(C)C)[C@H]2O[C@@H]2OC(CO)[C@@H](O)C(O)[C@@H]2O)C(OC2O[C@@H](C)[C@H](O)C(O)[C@@H]2O)[C@@H](O)C1O (stereo partly specified)	> 32 µg/mL	> 32 µg/mL		> 32 µg/mL	>40 mg/kg	
STIBOGLUCONATE [listing 1 of 2 here]	> 32 µg/mL			> 32 µg/mL		> 40 mg/kg
C[C@@H]1OC(O[C@H]2C(O)[C@@H](O)C(CO)O[C@H]2OC2[C@H](O)C(C(=O)O)O[C@@H](O[C@H]3CC[C@@]4(C)C(CC[C@]5(C)C4CC[C@]46O[C@H](O)[C@]7(C4CC(C)(C)[C@@H](OC(=O)c4ccccc4)[C@@H]7OC(=O)/C=C\c4ccccc4)[C@H](O)C[C@]65C)C3(C)C)[C@H]2O[C@@H]2OC(CO)[C@@H](O)C(O)[C@@H]2O)C(OC2O[C@@H](C)[C@H](O)C(O)[C@@H]2O)[C@@H](O)C1O (stereo partly specified)	0.031 µg/mL (≈ 0.0202 µM)	0.018 µg/mL (≈ 0.0117 µM)		0.5 µg/mL (≈ 0.326 µM)	0.8 mg/kg	
C[C@@H]1OC(O[C@H]2C(O)[C@@H](O)C(CO)O[C@H]2OC2[C@H](O)C(C(=O)O)O[C@@H](O[C@H]3CC[C@@]4(C)C(CC[C@]5(C)C4CC[C@]46O[C@H](O)[C@]7(C4CC(C)(C)[C@@H](OC(=O)c4ccccc4)[C@@H]7OC(=O)/C=C/c4ccccc4)[C@H](O)C[C@]65C)C3(C)C)[C@H]2O[C@@H]2OC(CO)[C@@H](O)C(O)[C@@H]2O)C(OC2O[C@@H](C)[C@H](O)C(O)[C@@H]2O)[C@@H](O)C1O (stereo partly specified)	0.012 µg/mL (≈ 0.00782 µM)	0.007 µg/mL (≈ 0.00456 µM)		0.5 µg/mL (≈ 0.326 µM)	0.2 mg/kg	
C/C=C(/C)C(=O)O[C@H]1[C@H](OC(=O)/C=C/c2ccccc2)[C@@]2(C=O)C(CC1(C)C)C1=CCC3[C@@]4(C)CC[C@H](O)C(C)(C)C4CC[C@@]3(C)[C@]1(C)C[C@H]2OC(C)=O (stereo partly specified)	> 32 µg/mL	> 32 µg/mL		> 32 µg/mL		
CC(=O)O[C@@H]1C[C@]2(C)[C@@]3(CCC4[C@@]5(C)CC[C@H](O[C@@H]6OC(C(=O)O)[C@@H](O)C(O[C@@H]7OC(CO)[C@H](O)C(O)[C@@H]7OC7O[C@@H](C)C(O)[C@H](O)C7OC7O[C@@H](C)[C@H](O)C(O)[C@@H]7O)[C@@H]6O[C@@H]6OC(CO)[C@@H](O)C(O)[C@@H]6O)C(C)(C)C5CC[C@]42C)O[C@H](O)[C@]12C3CC(C)(C)[C@@H](OC(=O)c1ccccc1)[C@@H]2OC(=O)/C=C/c1ccccc1 (stereo partly specified)	0.125 µg/mL (≈ 0.0793 µM)	0.046 µg/mL (≈ 0.0292 µM)		8 µg/mL (≈ 5.08 µM)	>0.8 mg/kg	
CC=C(C)C(=O)O[C@H]1[C@H](OC(=O)/C=C/c2ccccc2)[C@@]2(C=O)C(CC1(C)C)C1=CCC3[C@@]4(C)CC[C@H](O)C(C)(C)C4CC[C@@]3(C)[C@]1(C)C[C@H]2O (stereo partly specified)	> 32 µg/mL	> 32 µg/mL		> 32 µg/mL		
C/C=C(/C)C(=O)O[C@H]1[C@H](OC(=O)/C=C/c2ccccc2)[C@@]23C(CC1(C)C)[C@]1(CCC4[C@@]5(C)CC[C@H](O[C@@H]6OC(C(=O)O)[C@@H](O)C(O[C@@H]7OC(CO)[C@H](O)C(O)[C@@H]7OC7O[C@@H](C)C(O)[C@H](O)C7OC7O[C@@H](C)[C@H](O)C(O)[C@@H]7O)[C@@H]6O[C@@H]6OC(CO)[C@@H](O)C(O)[C@@H]6O)C(C)(C)C5CC[C@@]4(C)[C@]1(C)C[C@H]2OC(C)=O)O[C@@H]3O (stereo partly specified)	0.125 µg/mL (≈ 0.0805 µM)	0.041 µg/mL (≈ 0.0264 µM)		8 µg/mL (≈ 5.15 µM)	>0.8 mg/kg	
